Assay outcomes deposited in PubChem BioAssay by Sanford-Burnham Center for Chemical Genomics.
SUMO1-SIM PPI = modulators of human SUMO1-mediated protein-protein interactions | SUMO1 binding to a labelled peptide, TR-FRET, 1 h | inhibition, % at 20 µM | AID 602429 | 360,000 tested, 0.33% active | P63165; in the data active = inhibition above about 37%
Target sequence (P63165 whole entry, looked up): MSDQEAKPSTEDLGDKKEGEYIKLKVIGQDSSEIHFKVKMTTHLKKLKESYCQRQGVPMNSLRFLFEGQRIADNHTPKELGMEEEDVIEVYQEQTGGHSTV
STEP block = STEP (human) phosphatase inhibition. recombinant STEP, OMFP fluorogenic substrate, fluorescence. AID 588621. 360,000 tested, 0.25% active. inhibition, % at 20 µM. P54829;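 active = inhibition at 20 µM, scaled per plate between control wells, above about 37%, limit read from the data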;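 note: 0% = DMSO with enzyme and substrate and 100% = substrate only without enzyme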
Target sequence (P54829 whole entry, looked up): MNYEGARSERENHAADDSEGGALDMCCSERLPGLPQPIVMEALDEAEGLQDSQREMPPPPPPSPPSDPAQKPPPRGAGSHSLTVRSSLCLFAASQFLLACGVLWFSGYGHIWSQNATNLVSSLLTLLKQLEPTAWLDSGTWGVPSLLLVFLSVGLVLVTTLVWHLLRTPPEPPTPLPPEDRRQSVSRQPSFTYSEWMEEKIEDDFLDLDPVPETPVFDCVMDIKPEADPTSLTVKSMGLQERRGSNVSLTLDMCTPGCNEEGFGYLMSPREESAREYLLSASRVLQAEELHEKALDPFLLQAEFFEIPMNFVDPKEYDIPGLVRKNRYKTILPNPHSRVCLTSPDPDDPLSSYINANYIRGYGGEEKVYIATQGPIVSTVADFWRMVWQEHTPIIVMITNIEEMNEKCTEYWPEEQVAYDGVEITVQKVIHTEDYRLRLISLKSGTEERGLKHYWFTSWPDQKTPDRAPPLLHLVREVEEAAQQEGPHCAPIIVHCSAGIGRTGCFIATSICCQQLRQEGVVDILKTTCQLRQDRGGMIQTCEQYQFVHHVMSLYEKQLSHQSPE
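Also added – OMFP at 25 µM · Test system – STEP tyrosine phosphatase · Technique – FITC-channel fluorescence of OMFP product · Schedule – 20 min at room temperature, dark · Evaluation – control-normalized % inhibition with plate pattern correction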
Scp-1 inhibitor = blocks human Scp-1 phosphatase activity; AID 493091; Q9GZU7; inhibition, % at 20 µM; Recombinant Scp1, phosphopeptide, malachite green phosphate absorbance; 340,000 tested, 0.88% active;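 active = inhibition above about 50% at 20 µM, limit read from the data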;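 note: plate controls were DMSO wells with enzyme for no effect and wells lacking enzyme for full effect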
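System: SCP-1 catalytic domain; Reagent: Phospho 17-mer peptide substrate; Doses: one concentration, 20 µM, with 1.0% DMSO; Incubation: 45 min room-temperature reaction, 5 min colour, 30 min stabiliser; Signal: Phosphate-binding colour reagent, absorbance read at 630 nm.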
CSN inh = inhibitors of human CSN-mediated cullin deneddylation | Q92905 | Purified CSN, SCF-Nedd8-OG deneddylation, fluorescence polarization | inhibition, % at 12.5 µM | 360,000 tested, 0.38% active;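 active = pattern-corrected inhibition above about 35%, with an unprinted fluorescence ratio check between 0.5 and 1.5, limit read from the data, passing the limit was not always enough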;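 note: 0% = enzyme with substrate and 100% = substrate without enzyme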
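Test system: Human Csn5 produced in HEK293T cells | Compound: 12.5 µM single point | Times: 90 min, room temperature | Signal: Fluorescence polarization readout | Read-out basis: % inhibition of substrate cleavage by Csn5 | Controls: no-enzyme wells high, enzyme-with-substrate wells low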
DNMT1 block = blocks human DNA methyltransferase DNMT1. P26358. DNMT1 molecular beacon, Hinp1I cleavage, fluorescence. inhibition (reported as % activation of signal), % at 10 µM. 360,000 tested, 0.83% active; in the data active = inhibition above about 50%
LMPTP inh = LMPTP (human) inhibition. P24666. recombinant LMPTP-A, OMFP fluorogenic substrate, fluorescence intensity. inhibition, % at 20 µM. 360,000 tested, 0.22% active. AID 651560;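 active = compounds that cut the enzyme signal by at least half of the control window in the single-dose screen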;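 note: plate controls were DMSO wells with enzyme plus substrate for no effect and substrate without enzyme for full effect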
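Buffer or medium: Bis-Tris pH 6.0, DTT, detergent; Assay system: LMPTP-A enzyme; Quantity: 0.625 nM enzyme; Detection: endpoint fluorescence intensity; Times: 50 min dark incubation at room temperature; Controls: substrate-only low control, DMSO enzyme-plus-substrate high control; Doses: single 20 µM dose; Read-out: percent inhibition versus substrate-only and uninhibited controls; Reagent: 400 µM OMFP.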
Scp1 confirm = confirmation of human Scp-1 phosphatase inhibitors | 2,500 tested, 61% active | shares compounds with Scp-1 inhibitor | inhibition, % at 20 µM | recombinant SCP-1 catalytic domain, phosphate release, malachite green absorbance | AID 540281;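 note: plate controls were DMSO with enzyme for no effect and buffer wells lacking enzyme for full effect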
Scp-1 MG ctr = interferes with malachite green readout, flagging false Scp-1 hits. 2,500 tested, under 10 active. shares compounds with Scp-1 inhibitor. Colorimetric interference counterscreen, malachite green absorbance 630 nm. apparent inhibition (interference), % at 20 µM;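 note: compounds added after enzyme reaction finished so only phosphate colour detection is probed; plate controls were DMSO wells with completed Scp-1 reaction for no effect and substrate wells lacking enzyme for full effect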
Scp-1 Tm shift = Scp-1 (human) binding by thermal shift; AID 540329; shares compounds with Scp-1 inhibitor; Recombinant SCP1, Sypro Orange thermal shift Tm; 1,500 tested, 25% active; thermal shift relative to vanadate control, % at 40 µM;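 active = substances whose mean melting-temperature shift, as a percentage of the reference inhibitor's shift, reaches about 5.3%, limit read from the data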;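 note: 0% = Tm of DMSO wells and 100% = Tm with sodium orthovanadate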
* marks the source's active call; other numbers are inactive results; x = not tested or not shown. Only some compounds are listed: those with a hit (about 1.9% of all), similar ones and a draw of the others.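 Rule for the calls, unless noted: active = inhibition of at least 30% at 20 µM; inactive = the rest.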

SMILES	SUMO1-SIM PPI	STEP block	Scp-1 inhibitor	CSN inh	DNMT1 block	LMPTP inh	Scp1 confirm	Scp-1 MG ctr	others
CCOC(=O)C1=C(C)N=c2s/c(=C\c3cccc(OCC(=O)O)c3)c(=O)n2C1c1ccccc1OC (stereo not drawn)	-3	2	61*	34	-12	1	33*	-14	Scp-1 Tm shift=5.8*
C/C(=N\NC(=O)c1cc(Cl)ccc1O)c1ccc(Br)s1	2	16	93*	-11	-2	22	80*	-13	Scp-1 Tm shift=0
CN(C)CC(C)(C)CNS(=O)(=O)c1cccc(Cl)c1Cl	-3	-5	70*	-4	-1	-2	12	-22
N#C/C(=C\c1ccccc1OCc1ccc(C(=O)O)cc1)C(=O)Nc1ccc(O)cc1	7	-4	-13	-7	3	-1	x	x
Cc1cc(C)nc(N2CCCC(C(=O)Nc3ccc4nc(C)c(C)nc4c3)C2)n1 (stereo not drawn)	-1	1	-2	2	-5	2	x	x
C[C@H](CO)N1C[C@H](C)[C@@H](CN(C)C(=O)Nc2ccccc2)Oc2ccc(NS(=O)(=O)c3cn(C)cn3)cc2C1=O	5	2	71*	-6	12	-2	0	-10
OC(c1ccc(-c2ccccc2)cc1)c1ncc(-c2ccccc2F)[nH]1 (stereo not drawn)	5	0	x	1	-3	2	x	x
C[C@@H]1CN([C@H](C)CO)C(=O)Cc2cc(NS(=O)(=O)c3cn(C)cn3)ccc2O[C@H]1CN(C)S(=O)(=O)c1ccc(Cl)cc1	1	-1	65*	-7	4	0	0	-20
O=C(O)c1ccc([N+](=O)[O-])c(CS(=O)(=O)c2ccc(Cl)cc2)c1	0	-1	66*	-3	-1	-1	4	-15
O=c1c2cc(-c3ccccc3)sc2nc2n1N=C(c1ccccc1)CS2	29	6	108*	10	19	42	59*	-25	Scp-1 Tm shift=1
Cc1ccccc1OCCC(=O)OCC(=O)N1c2ccccc2NC(=O)C1(C)C	6	1	20	1	10	1	x	x
CCCCn1c(=O)[nH]c(=O)c2c1nc(-c1ccc(-c3ccccc3)cc1)n2C	-8	0	-1	1	28	-2	x	x
COCc1c(C(=O)N2CCN(Cc3c(F)cccc3Cl)CC2)oc2ccccc12	3	2	53*	1	0	2	-8	-10
CC(=O)Nc1ccc(S(=O)(=O)Nc2nc3ccccc3nc2Nc2ccc(O)cc2)cc1	21	-5	-9	2	-2	1	x	x
O=C(NCc1ccc(F)cc1)C1CC(=O)N(CCc2ccccc2)C1 (stereo not drawn)	-1	4	-10	0	2	0	-7	-11
CC(=O)C(Cc1ccc(Cl)nc1)Cc1ccc(Cl)nc1	1	-1	69*	-4	1	-1	-7	-13
CSc1ccc(NC(=O)Nc2ccc(C(=O)NCC(=O)O)cc2)cc1	10	11	52*	1	15	39	36*	-21	Scp-1 Tm shift=6.0*
CCC(=O)c1ccc(OCC(=O)Nc2cc(S(=O)(=O)N3CCCCC3)ccc2N2CCN(CC)CC2)cc1	9	0	106*	1	0	-2	-18	-14
COC(=O)[C@H](C)NC(=O)c1cc2c(cn1)[nH]c1ccccc12	1	8	-2	6	1	3	x	x
O=C(O)c1cccc(N2C(=O)C3CC=C(Cl)CC3C2=O)c1 (stereo not drawn)	13	0	109*	1	42	-1	57*	-20	Scp-1 Tm shift=-23
CCN(CC)C(=O)Cn1c(C)c(/C=C/c2cc[n+](C)cc2)c2ccccc21	-93	-9	63*	99*	10	0	0	-11
Cn1c(=O)c(C(=O)CN2CCc3ccccc32)c(N)n(Cc2ccccc2)c1=O	-1	3	-6	1	-24	1	x	x
CCOC(=O)/C=C1\CN(CCC(C)C)S(=O)(=O)c2ccccc21	-8	0	59*	-6	2	0	31*	-20	Scp-1 Tm shift=-23
COC(=O)c1c(NC(=O)COC(=O)c2ccccc2O)sc2c1CCCCC2	4	2	-5	-5	15	-1	x	x
CCNc1nc(NCC)n2c(SCC(=O)Nc3ccccc3)nnc2n1	3	-2	-9	-3	0	-1	x	x
SMILES	SUMO1-SIM PPI	STEP block	Scp-1 inhibitor	CSN inh	DNMT1 block	LMPTP inh	Scp1 confirm	Scp-1 MG ctr	others
Cc1cc(CNC(=O)C(C)Cc2ccccc2)nn1C (stereo not drawn)	8	-2	-3	1	2	0	x	x
CC(C)(C)OC(=O)N1CCCC1C(=O)NCCc1ccccc1 (stereo not drawn)	-4	-2	97*	3	2	-3	-4	-5
O=C(NCCc1nc2ccccc2[nH]1)c1ccc(Br)o1	2	1	61*	2	-2	1	-2	-11
COc1ccccc1-c1nnc(SCC(=O)NNC(=O)c2ccccc2F)n1C	5	-3	-8	6	2	-1	x	x
CCN(CC(=O)NCc1ccc(Cl)cc1)CC(=O)NC1(C#N)CCCC1	6	1	-2	2	4	-1	x	x
COC(=O)c1cc(C(=O)c2cc(F)ccc2O)cn2c(=O)c3c(C)c(C)sc3nc12	-16	0	-5	8	-3	2	x	x
O=C(N/N=C\c1c(O)ccc2ccccc12)c1ccc(O)cc1	0	-1	0	7	-4	4	x	x
CCCOP(=O)(c1ccc(N(C)C)cc1)C(O)c1ccc(Cl)cc1Cl (stereo not drawn)	0	-1	1	-5	-4	-1	x	x
COc1ccc(CN(C)Cc2ccccc2)c(OC)c1OC	4	0	-6	0	10	-2	x	x
CC1CCc2c(sc(NC(=O)c3ccc(Cn4cc([N+](=O)[O-])cn4)o3)c2C#N)C1 (stereo not drawn)	5	2	71*	5	42	5	61*	-22	Scp-1 Tm shift=6.4*
